Screening results as filed in PubChem BioAssay.
HIF act: HIF pathway transcriptional activation. U2OS HRE-luciferase reporter, luminescence; normalized: DMSO 0%, desferrioxamine 100%. activation, % at 7.5 µM (by protocol). 0.32% of 300,000 active. AID 1910;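 active = mean activation of at least 10% of the iron chelator positive control signal, with at least half of replicates also reaching 10%; inconclusive = mean and replicate majority disagree about reaching 10%; inactive = mean and most replicates under 10%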
T cruzi inh: T. cruzi replication inhibition; T. cruzi beta-gal in NIH3T3, luminescence, 90 h; inhibition, % (test concentration not listed); 1.4% of 300,000 active; AID 1885;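 active = mean inhibition across valid replicates above about 55%, limit read from the data; inconclusive = mean below that limit but half or more replicates reach it; inactive = mean below it, under half of replicates reach it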;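 also: signal also drops with host cell toxicity which is not excluded here; 0% = plate median of DMSO wells and 100% = zero luminescence signal; higher percent means less beta-gal luminescence so fewer parasites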
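Assay system: NIH/3T3 fibroblasts plus reporter T. cruzi. Amount: NIH/3T3 cells, 5,000 per well. Buffer or medium: DMEM, 2% fetal bovine serum. Doses: compound pinned at 50 nL/well, DMSO. Schedule: ≥90 h infection period, 3 h prior cell attachment. Signal: luminescent β-galactosidase signal after 60 min lysis. Read-out: parasite load inhibition, %.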
A1 inh: inhibitors of the anti-apoptotic protein A1, read as caspase activation; MEF A1-2A-BIM cells, Caspase-Glo 3/7 luminescence, 3 h; percent of clofoctol response, vehicle zero; caspase activation, % (no concentration beside the values); 0.066% of 330,000 active;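 active = over half of replicate activation scores above 10%, or exactly half above 10 with the replicate mean above 10; inconclusive = replicate mean below 10 yet half the replicates above 10; inactive = over half of replicates below 10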
KLF5 inh: kruppel-like factor 5 inhibition; DLD-1 KLF5 promoter-luciferase reporter, luminescence; inhibition, % at 5 µM; 0.23% of 290,000 active; AID 1700;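 active = inhibition above a per-plate limit of that plate's mean compound inhibition plus 3 SD, cut at about 60% in these data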;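 also: 0% = DMSO wells and 100% = LY294002 at 200 µM; higher means less KLF5 promoter-driven luciferase light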
Beta cell apopt: beta cell apoptosis inhibition; INS-1E cytokine-induced death, ATP luminescence, 48 h; percent of positive-control rescue, neutral wells zero; protection from apoptosis, % (no concentration beside the values); 0.8% of 300,000 active;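 active = Every replicate reaches about 75%, or at least half do and their mean reaches it too, limit read from the data; inconclusive = At least half of replicates reach the limit but their mean does not; inactive = Under half of replicates reach the limit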;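 also: 0% = cytokine-treated negative control wells and 100% = positive control rescue; higher means more ATP so stronger rescue from cytokine killing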
Active calls of the source: *; ? = inconclusive; . = no result shown. An excerpt weighted towards active compounds, which were near 2.3% of everything screened.

SMILES | HIF act | T cruzi inh | A1 inh | KLF5 inh | Beta cell apopt
CN(CC(=O)Nc1ccc(S(=O)(=O)N2CCCC2)cc1)CC(=O)Nc1cccc(F)c1 | 53* | 1 | 0 | -17 | 2
CSc1ccccc1C(=O)C1CCCN(Cc2cnn(-c3ccccc3)c2)C1 (centres undefined) | -1 | 74* | 1 | -7 | 0
Cc1ccc([N+](=O)[O-])cc1NC(=O)CSc1nnc(C)n1CC1CCCO1 (centres undefined) | 1 | 4 | 0 | -12 | 5
Cc1nn(Cc2ccc(Cl)c(Cl)c2)c(C)c1NC(=O)c1cn(-c2ccccc2)nc1-c1ccccc1 | 0 | 61* | 0 | -6 | -14
CCc1ccc(S(=O)(=O)NCc2csc(C)n2)cc1 | -60 | -7 | 0 | -15 | -3
CC(C)Cn1c(N)c(C(=O)CSc2ccc3c(c2)OCCO3)c(=O)n(C)c1=O | 2 | 29 | -2 | -15 | 94*
CN(C)C1=NC[C@H](Cc2ccccc2)N1CCCC1CCCC1 | . | . | 0 | . | 40
Oc1ccc(/C=N/Nc2ccc(C(F)(F)F)cn2)c(O)c1 | 15* | 13 | 0 | -82 | 73
Cc1cc(C)nc(SC2c3cccc4cccc(c34)C2NS(=O)(=O)c2ccccc2)n1 (centres undefined) | 0 | 57* | -2 | -7 | 15
C/C(=N\OC(=O)c1c(-c2c(F)cccc2Cl)noc1C)c1nccs1 | 0 | -7 | 1 | -13 | 3
COc1ccc(/C(N)=N/OC(=O)c2ccc3c(c2)OCO3)cc1OC | 2 | 57* | -7 | -7 | .
CC(C)(C)C1CCc2sc(C(=O)NNC(=O)CCl)cc2C1 (centres undefined) | 1 | 67* | . | -35 | .
CC(C)Sc1nc(N)c2c3c(sc2n1)CN(C)CC3 | 13* | 12 | 0 | -8 | -2
COC(=O)c1ccc2c(=O)n(Cc3ccco3)c(SCC(=O)Nc3ccc(C)c(Cl)c3)nc2c1 | -1 | -23 | 17* | 5 | 39
CN(c1ccc(OCC(=O)Nc2nc(-c3ccccc3)cs2)cc1)S(=O)(=O)c1ccc(F)cc1 | 0 | 55* | -1 | 4 | -6
COc1cccc(CNC(=O)CNS(=O)(=O)c2ccc(Br)s2)c1 | 0 | 0 | 0 | -6 | -1
CC(C)(C)C(=O)/C(=C\c1ccc([N+](=O)[O-])cc1)n1cncn1 | -3 | ? | ? | 45 | 112*
COCCNC(=O)c1cc2c(-c3ccccc3F)nn(C)c2s1 | 0 | 21 | 1 | -2 | 3
CCOc1ccc(Nc2ncnc3ccc([N+](=O)[O-])cc23)cc1 | 2 | 59* | -1 | 5 | 0
O=C1CN(C(=O)c2cccc(Br)c2)c2ccccc2N1 | 4 | -13 | 1 | 4 | 1
CCN1CCN(CC(O)COCCOc2ccc(Br)cc2)CC1 (centres undefined) | 1 | 21 | 1 | -19 | -5
Cc1[nH]n(-c2ccccc2)c(=O)c1/C=N/NC(=O)COc1ccccc1[N+](=O)[O-] | 0 | -35 | 0 | -28 | 76*
N=c1c(S(=O)(=O)c2ccccc2)cc2c(=O)n3ccccc3nc2n1Cc1ccco1 | 0 | 16 | 0 | 3 | -21
O=C(CCN1CCCCO1)N1CCCC(Nc2cccc(F)c2)C1 (centres undefined) | 0 | -13 | 1 | -30 | 5
CCCCCCCC(=O)Nc1ccc(C(=O)N/N=C/c2cccc([N+](=O)[O-])c2)cc1 | -7 | 19 | 0 | -18 | 95*
SMILES | HIF act | T cruzi inh | A1 inh | KLF5 inh | Beta cell apopt
CCN(CC)c1ccc(/C=C2\SC(=O)N(C(C)C)C2=O)o1 | -5 | 56* | 2 | -13 | 60
Cc1ccc(C(=O)OCC(=O)NC(C)c2ccccc2)cc1C (centres undefined) | . | . | -1 | . | -5
CCOc1ccc(CN(C)CC(=O)Nc2cc(C)c(C)cc2[N+](=O)[O-])cc1 | 1 | 9 | 0 | -32 | -2
CS(=O)(=O)c1nc(-c2ccccc2)cc(C(F)(F)F)n1 | -4 | 65* | 0 | -19 | 108*
O=C(Nc1nc(-c2ccccc2)cs1)C1CCCN(S(=O)(=O)c2cccc([N+](=O)[O-])c2)C1 (centres undefined) | 0 | 74* | 1 | -26 | .
COc1cc(/C=C2\SC(=S)NC2=O)ccc1OS(=O)(=O)c1ccccc1 | 0 | -23 | 0 | -12 | 113*
O=C(Nc1nc2ccc(Cl)cc2s1)C1CC1 | 3 | 66* | 0 | . | .
COc1nnc(-c2ccc(C)cc2)c2ccccc12 | -7 | -22 | 2 | -13 | -5
CCCCCCCCCCOC(=O)Cn1c(COc2ccccc2C)[n+](C)c2ccccc21 | 0 | 65* | 1 | -40 | 110*
O=C(c1cnn2c(C(F)(F)F)cc(-c3ccccc3)nc12)N1CCCCC1c1cccnc1 (centres undefined) | 0 | 59* | 1 | -14 | 4
Cc1cc(C)c(S(=O)(=O)c2c(C)cccc2C)c(Cl)n1 | 0 | 47 | 1 | -8 | -2
CC(C)(C)c1ccc(CN(Cc2ccccc2)C(c2ccccn2)c2nnnn2C(C)(C)C)cc1 (centres undefined) | -2 | 62* | 0 | -2 | 44
C/C(=N\NC(=O)c1cc(C2CC2)nc2ccccc12)c1ccc(O)cc1O | 4 | 9 | ? | 61 | 95*
CCN(CC)S(=O)(=O)c1ccc(O)c(C(=O)OCC(=O)NC23CC4CC(CC(C4)C2)C3)c1 | . | . | 1 | . | -7
COc1cccc(C2=Nn3c(nnc3-c3ccccc3O)SC2)c1 | -1 | 13 | -1 | -8 | 10
C=C(C)CSc1nc2sc3c(c2c(=O)n1-c1ccccc1)CCN(C)C3 | 1 | 55* | 0 | -26 | 1
OC(CNCCc1ccc(C(F)(F)F)cc1)COc1cccc2ccccc12 (centres undefined) | 0 | 60* | 1 | -10 | 69
CC1(C)CC(=O)C=C(Nc2ccc(C(=O)O)c(O)c2)C1 | 0 | -11 | 0 | -31 | -9
CC(C)(C)NC(=O)CN(Cc1cccs1)C(=O)CNS(=O)(=O)c1ccc(F)cc1 | 1 | -10 | 0 | 10 | -5
Cc1cc(C)c(-c2csc(NC(=O)COC(=O)c3ccc4c(c3)OCO4)n2)c(C)c1 | -1 | 55* | -1 | -6 | -3
